The record followed here is ChEMBL document CHEMBL4699542, “Design and synthesis of novel methoxypyridine-derived gamma-secretase modulators” (Bioorg Med Chem, 2020).

The nature of series [1]: AUClast in CD-1 mouse at 1 mg/kg, iv administered as single dose measured up to 24 hrs. The settings on record: in vivo. Also noted: route intravenous, dose 1 mg/kg, time <=24. It counts as ADME, organism-based. The essentials:
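Male CD-1 mice, 6–8 weeks old, single dose by tail vein (1 mg/kg, 3% NMP/45% PEG300/12% ethanol/40% water) or oral gavage (5 mg/kg, 5% NMP/95% PEG300). Retro-orbital plasma sampled 0.083 (iv only) to 24 h, n=3/timepoint, and analysed by HPLC/MS/MS. Non-compartmental analysis. Half-life taken from the terminal phase using ≥3 non-zero points after Tmax.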

Series [2] deals with Mus musculus. The series is described as follows: In vivo modulation of gamma secretase in po dosed transgenic J20 mouse overexpressing human APP assessed as reduction in plasma amyloid beta40 level administered via gavage for 3 consecutive days and measured after 4 hrs post last dose on day 3 by meso scale discovery. It counts as functional, organism-based. The settings on record: dose mg/kg 25-100, time 3.0 day. The method in brief: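 Female J20 mice, 5–6 months old (n=5/dose), dosed orally at 25, 50 or 100 mg/kg or with vehicle (5% NMP/95% PEG300) for 3 consecutive days. Plasma was taken 4 h after the final dose. Aβ38/40/42 measured by Meso Scale multiplex immunoassay, with % reduction relative to vehicle. Mean ± SEM, ANOVA.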

Series [3] in a line: In vivo modulation of gamma secretase transgenic Tg2576 mouse overexpressing human APP harboring K595N/M596L Swedish double mutant assessed as reduction in plasma amyloid beta42 level at 50 mg/kg, po administered via gavage for 14 consecutive days and measured after 4 hrs post last dose on day 14 by meso scale discovery relative to control. Format: functional. Also noted: scale not given: the % may be the effect or the level left. The settings on record: time 14 day. The essentials: (§1)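 Female Tg2576 mice, 5–6 months old (n=12/dose), gavaged daily for 14 days with 50 mg/kg or vehicle (5% NMP/95% PEG300). Plasma and brain taken 4 h after the last dose. Aβ38/40/42 quantified by Meso Scale multiplex assay, with % reduction versus vehicle. Mean ± SEM, ANOVA.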

The nature of series [4]: In vivo modulation of gamma secretase transgenic Tg2576 mouse overexpressing human APP harboring K595N/M596L Swedish double mutant assessed as reduction in brain amyloid beta40 level at 50 mg/kg, po administered via gavage for 14 consecutive days and measured after 4 hrs post last dose on day 14 by meso scale discovery relative to control. It counts as functional. Also noted: scale not given: the % may be the effect or the level left. The settings on record: time 14 day. The essentials: as §1

Series [5] can be described thus: Drug level in plasma of transgenic Tg2576 mouse overexpressing human APP harboring K595N/M596L Swedish double mutant at 50 mg/kg, po administered via gavage for 14 consecutive days and measured after 4 hrs post last dose on day 14 by HPLC-MS/MS analysis. Format: ADME, organism-based. The settings on record: time 14 day. The essentials:
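Female Tg2576 mice, 5–6 months old, gavaged with 50 mg/kg daily for 14 days (vehicle 5% NMP/95% PEG300), n=12/dose. Plasma and brain collected 4 h after the last dose and analysed by LC-MS/MS. LLOQ was 1 ng/mL in plasma and 5 ng/g in brain.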

Series [6] can be described thus: In vivo modulation of gamma secretase transgenic Tg2576 mouse overexpressing human APP harboring K595N/M596L Swedish double mutant assessed as reduction in brain amyloid beta42 level at 50 mg/kg, po administered via gavage for 14 consecutive days and measured after 4 hrs post last dose on day 14 by meso scale discovery relative to control. It counts as functional. More on the design: scale not given: the % may be the effect or the level left. The settings on record: time 14 day. The method in brief:
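Female Tg2576 mice, 5–6 months old (n=12/dose), dosed daily by oral gavage for 14 days with vehicle (5% NMP/95% PEG300) or 50 mg/kg test article. Killed 4 h post final dose; brain and plasma Aβ38/40/42 measured by Meso Scale multiplex (SECTOR Imager 6000). Percent reduction versus vehicle; mean ± SEM, ANOVA.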

A short description of series [7]: In vivo modulation of gamma secretase transgenic Tg2576 mouse overexpressing human APP harboring K595N/M596L Swedish double mutant assessed as reduction in plasma amyloid beta40 level at 50 mg/kg, po administered via gavage for 14 consecutive days and measured after 4 hrs post last dose on day 14 by meso scale discovery relative to control. Format: functional. Also noted: scale not given: the % may be the effect or the level left. The settings on record: time 14 day. The essentials:
as §1

The nature of series [8]: Metabolic stability in mouse liver microsomes assessed as parent compound remaining at 1 uM incubated for 30 mins. Format: ADME, Microsome. The settings on record: 0.5 h. The method in brief:
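Test compound at 1 μM incubated 30 min with human, rat or mouse liver microsomes (1 mg/mL); parent remaining expressed as %.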
On the technique in general: Microsomes from liver hold many membrane-bound enzymes, among them those of drug oxidation.

The compound `CCn1nc2c(c1Nc1nc(-c3ccc(-n4cnc(C)c4)c(OC)n3)cs1)CCC2` came in with an AUClast in series [1] of 376 ng·h/mL. Besides, the Activity result in series [2] is “Dose-dependent effect”; in series [3], 52%; in series [4], 1%; in series [6], 23%; in series [7], 24%. Besides, in series [5], the concentration at 336 h is 1130 ng/mL.
On to `COc1nc(-c2csc(Nc3c4c(nn3CCF)CCCC4)n2)ccc1-n1cnc(C)c1`, for which the Stabilty in series [8] stood at 100%.
